Screening results from PubChem BioAssay.
TAAR1 antag = human TAAR1 antagonists, primary screen, Fluo-8 calcium fluorescence, CHO RD-HGA16 cells; antagonist; inhibition, % at 3 µM; 1.5% of 360,000 active;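 active = inhibition above a per-plate cutoff, the mean inhibition of test compounds on that plate plus 3 SD, cut at about 49% in these data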;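 also: 0% = DMSO plus EC80 beta-PEA response and 100% = DMSO alone without agonist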
Target sequence (Q96RJ0 whole entry, looked up): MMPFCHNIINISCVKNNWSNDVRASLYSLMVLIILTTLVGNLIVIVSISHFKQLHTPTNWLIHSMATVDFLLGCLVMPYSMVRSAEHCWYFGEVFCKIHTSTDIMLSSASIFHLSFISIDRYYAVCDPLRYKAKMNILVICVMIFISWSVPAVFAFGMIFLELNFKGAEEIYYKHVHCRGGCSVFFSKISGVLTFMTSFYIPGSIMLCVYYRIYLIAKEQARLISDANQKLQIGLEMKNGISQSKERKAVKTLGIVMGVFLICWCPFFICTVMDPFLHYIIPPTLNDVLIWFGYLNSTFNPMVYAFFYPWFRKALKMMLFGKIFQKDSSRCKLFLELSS
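Material: CHO RD-HGA16 cells bearing hTAAR1; compound dosing: one-point dosing, 3 µM nominal final; schedule: dye loading 75 min at 37 °C, then 30 min room temperature; measured by: calcium fluorescence with Fluo-8; control set: vehicle and agonist controls; replication: n of 1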
HCV core dimer = inhibitors of HCV core protein dimerization, primary screen, biochemical, TR-FRET, high-throughput | TR-FRET GST/Flag-core106 dimerization, 1536-well | inhibition, % at 5 µM | 0.33% of 300,000 active | AID 1899, 2009;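 active = inhibition above the mean of all tested compounds plus 3 SD, set per screening campaign, cut at about 45% in these data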
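Assay system: tagged HCV core106 pair (GST and Flag); medium: KF-containing HEPES buffer, pH 7.45, DTT, CHAPS, BSA; also added: Eu donor and XL665 acceptor anti-tag antibodies; dosing: 5 µM single dose; timing: compound-protein-antibody incubation 4 h at 22.5 °C; signal: TR-FRET 671 and 617 nm emission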
TAAR1 ag = human TAAR1 agonists, primary screen, Fluo-8 calcium fluorescence, CHO RD-HGA16 cells. Trace amine-associated receptor 1 (Homo sapiens), Q96RJ0. vehicle wells 0%, saturating PEA agonist 100%. activation, % at 3 µM. 0.99% of 360,000 active;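 active = activation above the mean activation of all test compounds in the run plus 3 SD, cut at about 38% in these data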
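System: CHO RD-HGA16 cells carrying human TAAR1 plus Gα16; Incubation: 17-24 h seeding, 75 min 37 °C dye, 30 min RT; Measured by: Fluo-8 fluorescence, 5 s baseline then 140 s kinetic read; Control set: DMSO and PEA EC100; Replication: single well for each compound.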
NS3 helicase inh = inhibitors of HCV NS3 helicase, primary screen, biochemical, Cy5 molecular beacon fluorescence; NS3 helicase DNA unwinding; 0.56% of 290,000 active; inhibition, % at 10.9 µM; Hepatitis C virus NS3 helicase;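 active = inhibition above the mean of all tested compounds plus 3 SD, set per campaign, cut at about 35% in these data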;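 also: 0% = DMSO wells and 100% = thioflavine S control wells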
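Material: hepatitis C virus NS3 helicase domain fragment enzyme; measured by: Cy5 fluorescence, 0 and 60 min reads; control set: DMSO and thioflavine S; incubation: 60 min unwinding reaction at 25 °C after ATP addition; read-out basis: % inhibition from 60/0 min fluorescence ratio, DMSO 0%, thioflavine S 100%; repeats: singlicate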
rCAG binder = binders of r(CAG) RNA repeats, primary screen, biochemical, fluorescence. r(CAG) RNA repeat, TO-PRO-1 dye displacement fluorescence. inhibition, % at 3 µM. 1.3% of 370,000 active. AID 651821, 2012;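 active = inhibition above the plate cutoff, the mean of all test compounds on that plate plus 3 SD, cut at about 35% in these data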;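 also: 0% = DMSO alone and 100% = 100 µM mitoxantrone as full dye displacement; higher means more dye released from RNA so lower well fluorescence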
rCAG binder conf = small molecules binding CAG repeat RNA – biochemical, fluorescence, confirmation. shares compounds with rCAG binder. r(CAG) RNA repeat, TO-PRO-1 dye displacement fluorescence. inhibition, % at 3 µM. 70% of 4,300 active. AID 652065, 2013;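 active = inhibition above a per-plate cutoff, the mean inhibition of sample wells plus 3 SD, cut at about 35% in these data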;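 also: loss of TO-PRO-1 fluorescence as compound displaces dye from 1x1 AA loop RNA; 0% = DMSO only wells and 100% = 100 µM mitoxantrone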
DNA CAG counter = displacement of TO-PRO-1 from CAG DNA duplex, counter-screen for rCAG RNA repeat binder project, biochemical, fluorescence, TO-PRO-1 dye, d(CAG) DNA oligo; shares compounds with rCAG binder; d(CAG) DNA oligo TO-PRO-1 dye displacement; inhibition, % at 3 µM; 94% of 4,300 active; AID 652068, 2013;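 active = inhibition above its plate's cutoff, the mean test-well inhibition plus 3 SD, cut at about 4.8% in these data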;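 also: 0% = DNA dye mix with DMSO and 100% = 100 µM mitoxantrone; hits displace the dye from DNA and so lower well fluorescence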
dCAG dye DR = inhibitors of DNA CAG/GTC TO-PRO-1 complex, dose response, counter-screen for rCAG RNA repeat binder project, biochemical, fluorescence, TO-PRO-1 dye | shares compounds with rCAG binder | DNA CAG/GTC duplex TO-PRO-1 dye displacement fluorescence | IC50, µM | 20% of 250 active; in the data active = IC50 below about 10 µM
The depositor's hits bear a star; x = no result shown. Only some compounds are listed: those with a hit (about 3.7% of all), similar ones and a draw of the others.

SMILES	TAAR1 antag	HCV core dimer	TAAR1 ag	NS3 helicase inh	rCAG binder	rCAG binder conf	DNA CAG counter	others
Cc1ccc(S(=O)(=O)Nc2ccccc2NS(=O)(=O)c2ccc(C)cc2)cc1	-0.1	x	-2.8	x	70.7*	55.9*	19.8*
COc1cc(SC)ccc1C(=O)NCCc1c[nH]c2ccccc12	29.4	7.3	2.2	6.3	-1.4	x	x
CC[C@@H]1C=C(C(=O)O)[C@H](c2ccc(F)cc2)N1S(=O)(=O)c1ccc(C)cc1	0.6	x	-0.4	x	3.0	x	x
COc1ccccc1NS(=O)(=O)c1ccc(NC(=O)c2[nH]nc(OC)c2[N+](=O)[O-])cc1	-6.0	x	1.6	7.8	46.7*	26.1	7.2*
CC(C)N1C(=O)S/C(=C/c2ccccc2OCc2ccc(C(=O)O)cc2)C1=O	-9.9	16.1	-0.9	15.4	54.9*	55.5*	17.1*
CCCc1c(OCCCOc2ccc(OCC(=O)O)cc2)ccc(C(C)=O)c1O	-3.2	12.5	-0.9	x	60.6*	50.9*	15.7*
CS(=O)(=O)c1ccc2c(c1)sc1nc(=O)c(/C=C3/C=CC(=O)C(O)=C3)c(N)n12	12.7	-5.9	10.1	17.9	39.4*	48.2*	18.4*
Cc1ccc(-c2[nH]c(-c3ccc(C(=O)O)cc3)nc2-c2ccccc2)cc1	-3.5	17.9	-0.9	19.2	70.0*	58.3*	18.4*
CCc1nnc(NS(=O)(=O)c2ccc(NC(=O)c3ccc(S(=O)(=O)N(CC)CC)cc3)cc2)s1	6.2	14.2	-1.6	25.1	75.6*	66.7*	28.6*
O=C(NC1CCCCN(Cc2cccc(C(F)(F)F)c2)C1=O)c1cccc([N+](=O)[O-])c1 (stereo not drawn)	x	x	x	x	1.1	x	x
C/C(=N\NC(=O)c1cccc(S(=O)(=O)Nc2ccccc2Cl)c1)c1ccco1	-18.0	8.9	0.1	-2.2	47.8*	18.1	6.8*
OC(c1ccccc1)c1nc(-c2cc3ccccc3o2)cs1 (stereo not drawn)	0.0	x	7.6	x	0.3	x	x
O=C(CCN1C(=O)/C(=C\C=C\c2ccccc2)SC1=S)Nc1ccc(C(=O)O)cc1	27.9	13.2	4.2	3.2	46.3*	77.7*	42.8*
Cc1ccccc1C(=O)Nc1cccc(NC(=S)NC(=O)c2cccs2)c1	-10.9	5.3	3.8	8.0	2.6	x	x
CC(=O)CC[C@H]1CC[C@]2(CCCN(S(C)(=O)=O)C2)O1	x	x	x	x	4.6	x	x
CC(C)(C)c1ccc(OCC(=O)NNC(=S)NC(=O)c2ccccc2[N+](=O)[O-])c(Br)c1	21.4	8.7	13.3	28.9	77.9*	85.2*	54.9*
COc1cc(NS(=O)(=O)c2ccc(Nc3nc(-c4ccccn4)cs3)cc2)nc(OC)n1	-3.9	3.6	9.7	-17.7	44.6*	34.4	8.9*
COc1ccc(CNC(=O)COC(=O)c2cc(-c3ccc(Cl)s3)nc3ccccc23)cc1	23.8	-8.9	5.5	-6.5	2.9	x	x
CCc1cc(C(=O)O)c(NC(=O)c2cc(OC)c(OC)c(OC)c2)s1	9.3	6.9	0.4	14.9	38.4*	20.1	2.6
CCc1c(C)sc(NC(=O)c2cc(C)on2)c1C#N	4.4	0.5	8.1	-1.2	1.8	x	x
O=C1CC(Nc2ccc(N3CCOCC3)cc2)C(=O)N1Cc1ccccc1 (stereo not drawn)	3.8	-3.6	5.0	29.7	34.6*	7.6	6.9*
C#CCN(C1CC1)S(=O)(=O)c1ccccc1Br	x	x	x	x	-0.7	x	x
COC(=O)C[C@@H]1CC[C@H]2[C@H](COc3ccc(NC(=O)Nc4ccc(C#N)cc4)cc3C(=O)N2C)O1	x	x	x	x	7.4	x	x
O=C(NNC(=O)c1ccccc1O)c1ccc(Cl)c(S(=O)(=O)N2CCc3ccccc32)c1	43.5	5.0	6.9	x	48.0*	52.2*	18.6*
O=C(CN1C(=O)S/C(=C/C=C/c2ccccc2)C1=O)Nc1ccc(C(=O)O)cc1	12.5	11.0	0.5	27.9	64.9*	45.0*	14.8*
SMILES	TAAR1 antag	HCV core dimer	TAAR1 ag	NS3 helicase inh	rCAG binder	rCAG binder conf	DNA CAG counter	others
C=C(C)CSc1nnc(-c2cc(-c3ccccc3)n[nH]2)n1N	x	x	x	x	0.4	x	x
COC(=O)C1CN(Cc2cn(Cc3ccc(Cl)cc3)nn2)CCS(=O)(=O)N1Cc1ccc(OC)cc1 (stereo not drawn)	x	x	x	x	7.1	x	x
O=C1c2ccccc2-c2onc3ccc(N4CCCC4)c1c23	40.0	x	35.2	15.8	-255.7	x	x
Cc1ccc2c(c1)c1c3n2CC(=C2C(=O)OC(C)(C)OC2=O)NC3CCC1 (stereo not drawn)	-6.0	46.3*	1.1	6.4	46.7*	34.2	18.4*
CC(C)Cc1csc(NC(=O)c2ccc(F)cc2)c1C(=O)O	-19.4	-0.2	0.2	26.1	34.8*	19.0	2.0
Cc1ccc(Cl)cc1N1CCN(C(=O)Cc2c(C(=O)O)[nH]c3ccc(Cl)cc23)CC1	3.3	24.5	18.9	-9.9	74.1*	83.6*	54.8*
CC(=O)OCCCN1CCC2(CCC(c3ccccc3)CC2)C1=O (stereo not drawn)	x	x	x	x	0.1	x	x
Cc1cccc(NC(=O)c2cccc3c2-c2ccccc2C3=O)c1C	x	x	x	x	4.1	x	x
COc1ccc(/C=C(\C#N)C(=O)NCc2ccccc2)cc1O	-14.3	3.6	4.0	1.7	-3.5	x	x
COc1cc(/C=C/C(=O)O)ccc1OS(=O)(=O)c1cc(C)ccc1C	-4.0	-3.6	-0.4	-3.5	21.5	x	x
O=C(Cc1c(C(=O)O)[nH]c2ccc(Cl)cc12)Nc1ccc2c(c1)OCCO2	-5.8	2.9	4.2	-20.3	49.7*	41.8*	8.4*
Cc1cccc(C(=O)N2CCc3cc(-c4nc(NC(=O)CN5CCCC5)sc4C)ccc32)c1	-21.9	4.0	-0.9	-54.1	3.5	x	x
O=C(/C=C/c1cccs1)Nc1scc(-c2ccccc2)c1C(=O)O	-13.2	x	-2.0	35.7	36.7*	36.2*	11.0*
NC1=[N+](Cc2ccccc2)C(Cc2ccccc2)C2C(=C3CCCCC3n3c(=O)n(-c4ccccc4)c(=O)n32)N1 (stereo not drawn)	x	x	x	x	17.5	x	x
COc1ccc(Cl)cc1NS(=O)(=O)c1cccc(C(=O)NC2CCN(Cc3ccccc3)CC2)c1	10.7	x	17.0	x	21.6	x	x
O=C(Nc1ccc(CSc2ccccc2)cc1)c1ccccc1	17.7	0.4	10.9	1.2	-0.8	x	x
